F508del corr = F508del CFTR correction, initial screen, CFBE line, single point; CFBE cells, YFP halide quenching; stimulated with forskolin plus potentiator P3; % fluorescence drop versus neutral controls; activity (quench increase), % at 7.58 µM; 0.36% of 350,000 active; AID 720511, 2013;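 active = mean added fluorescence quench of at least 8% versus neutral control, with both replicates also reaching 8%; inconclusive = only one of the mean or replicate conditions met; inactive = mean below 8% and not both replicates reaching 8%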;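 note: cells transiently co-express mutant CFTR-F508del with the halide-sensitive YFP; corrector assay measuring rescue of mutant channel to the surface after 24 h compound exposure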
Cneo AK release = Cryptococcus neoformans cell lysis inducers, primary screen, AK release luminescence, single concentration. C. neoformans lysis, adenylate kinase release luminescence, 4 h; normalised: neutral wells 0, clomiphene wells 100. lysis activity, % at 15 µM. 0.2% of 360,000 active;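 active = mean lysis activity across replicates of at least 80%, whatever share of replicates individually reach that level; inactive = mean lysis activity below 80%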
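Test system: log-phase Cryptococcus neoformans yeast cells; Quantity: yeast cell density of 5 × 10^6 cells/mL; Buffer or medium: YPD; Doses: single compound concentration per well; Timing: 4 h at 37 °C static, read 1 h later; Measured by: AK luminescence; Read-out basis: lysis from increased AK signal; Control set: Clomiphene as positive control.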
DENV2 CPE rescue = inhibitors of DENV2 cytopathic effect, primary screen, cell-based, plate reader, single concentration. DENV2-infected cells, cytopathic effect rescue. CPE inhibition, % at 9.99 µM. 1.7% of 350,000 active. AID 651640, 2012; in the data active = CPE inhibition above about 20%, passing the limit was not always enough; inconclusive = no clear call, values can overlap the other calls; tested in BHK-21 cells;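 note: 0% = median of neutral control wells and 100% = median of positive control wells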
XiGFP reactiv = activators of inactive X chromosome reactivation, primary screen, imaging, XiGFP fibroblasts, GFP high-content imaging, set 2 | XiGFP mouse fibroblasts, % GFP-positive cells imaging, 3 d; cells co-treated with 5-aza-dC sensitizer; scaled so ellipticine positive control = 100% | AID 743238, 2013 | activation, % at 7.58 µM | 0.055% of 360,000 active;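 active = mean normalized replicate activation at least 10% and every replicate at or above 10%; inconclusive = only one of the two criteria met; inactive = mean below 10% and not all replicates reach 10%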;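 note: 0% = median of on-plate neutral control wells and 100% = ellipticine 6 µM median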
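assay system = SV40-immortalized XiGFP fibroblast cells, line 68-5-11 | buffer or medium = DMEM plus 5-aza-dC sensitizer | doses = single-point pinned compound dosing | times = 3-day compound exposure, then 15 min fixation at room temperature | benchmarks = positive control ellipticine, 6 µM final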
PGC1a acetyl inh = inhibitors of PGC1a acetylation signal, primary screen, cell-based, U2OS, AlphaScreen, inhibitor mode. 0.17% of 350,000 active. AlphaScreen anti-acetyl-lysine; with virally co-expressed GCN5 acetyltransferase. inhibition, % at 15.6 µM;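 active = every replicate shows inhibition of at least 40%; inconclusive = mean inhibition at least 40% but some replicate below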;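 note: 0% = neutral control wells and 100% = positive control wells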
FN deposition inh = inhibitors of fibronectin matrix deposition, primary screen, AH1F cells, Alexa488-fibronectin fluorescence, plate reader; AH1F fibroblasts, overnight; inhibition, % at 12.6 µM; 0.086% of 350,000 active;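 active = mean inhibition across replicates of 30% or more, regardless of how many single replicates reach that level; inconclusive = mean under 30% yet at least half of replicates reach 30%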;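 note: positive control wells lacked labelled fibronectin entirely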
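Material – AH1F fibroblast monolayer, labelled fibronectin deposition · Reagent – labelled fibronectin 24 nM · Timing – 1 h adhesion, overnight exposure · Measured by – fluorescence at 485 nm excitation, 525 nm emission · Read-out – inhibition of fibronectin deposition signal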
* marks the source's active call; other numbers are inactive results; ? = inconclusive; . = no result given; ! = repeats disagree. An excerpt weighted towards active compounds, which were near 1.9% of everything screened.

SMILES	F508del corr	Cneo AK release	DENV2 CPE rescue	XiGFP reactiv	PGC1a acetyl inh	FN deposition inh
CC(=O)c1c(C)oc2c1C(=O)c1ccccc1C2=O	.	-0.2	6.7	0.0	.	-2.9
O=C(N[C@H](C(=O)N1CCC[C@H]1C(=O)NCCc1ccccc1Cl)C1CCCCC1)c1ccccc1	2.3	.	0.9	0.3	.	7.9
COc1cccc(S(=O)(=O)Nc2ccc3c(c2)OC[C@@H](C)NC[C@H](C)[C@@H](OC)CN(C)C3=O)c1	0.7	98.0*	-13.3	0.2	-4.5	3.2
CO[C@@H]1CN(C)C(=O)c2ccc(NC(=O)C3CCC3)cc2OC[C@H](C)N(Cc2ccncc2)C[C@@H]1C	2.3	0.8	-1.7	-0.1	.	.
COCCNC(=O)NC12CC3(C)CC(C)(CC(C)(C3)C1)C2	10.1*	.	4.6	-0.1	.	-5.2
C/C=C/c1ccc([C@H]2[C@@H](CO)N(CCC(F)(F)F)C23CN(C(C)=O)C3)cc1	-2.4	.	1.9	0.0	9.2	.
O=C(Nc1ccccc1F)N1[C@@H]2CNC[C@H]1C2c1ccc(-c2ccccc2)cc1 (stereo partly drawn)	1.1	.	-4.0	0.0	-7.5	-7.0
COc1ccc(-c2ccc(C3[C@H]4CNC[C@@H]3N4C(=O)Nc3ccccc3F)cc2)cc1 (stereo partly drawn)	-4.7	.	25.9*!	0.0	6.6	-4.1
C=C(C)C(=O)Nc1cccc(C2=NOC3(C2)C[C@@H](C(N)=O)N(C(=O)/C(C)=C/C)C3)c1 (stereo partly drawn)	2.5	3.8	0.2	0.0	-7.6	-1.5
COc1cccc(-c2ccc([C@H]3[C@@H](CO)N(C(=O)c4ccccn4)[C@H]3C#N)cc2)c1	15.0*	2.1	2.7	-0.2	-10.9	-3.0
CO[C@H]1CC[C@@H]2CCN(C)C(=O)[C@H](C)N(C)C(=O)c3cc(C#N)ccc3OC[C@@H]1O2	.	-0.2	-0.1	-0.1	.	-13.9
CC1=C(/C=C/C(C)=N\NC(=O)c2ccncc2)C(C)(C)CCC1	-2.0	.	2.7	0.0	.	5.3
CC(C)NC(=O)Nc1ccc2c(c1)C(=O)N([C@@H](C)CO)C[C@@H](C)[C@@H](CN(C)Cc1ccc(C(F)(F)F)cc1)OCCCC[C@@H](C)O2	2.6	6.7	55.7*	0.0	-1.4	7.3
CC(C)C[C@H]1CN([C@@H](CC(C)C)CN2CCCC2CN2C(=S)NC[C@@H]2Cc2ccc(O)cc2)C(=S)N1CCc1ccccc1 (stereo partly drawn)	-0.7	10.8	3.5	0.0	5.2	17.6
COCCNC(=O)c1cc(-c2ccccc2)n(Cc2cc(C)no2)n1	3.9	-1.2	21.7*	0.0	8.0	-4.8
C[C@H]1CN([C@@H](C)CO)C(=O)c2cc(NS(=O)(=O)c3cn(C)cn3)ccc2O[C@@H]1CN(C)Cc1ccc(C(=O)Nc2ccccc2N)cc1	-4.5	-1.0	-1.5	0.2	-7.8	.
NCC[C@@H]1CC[C@@H](NC(=O)C2CCCC2)[C@@H](CO)O1	-1.8	0.2	36.0*	0.0	0.5	.
CC(=O)NC[C@@H]1[C@H](c2ccc(-c3cccc(F)c3)cc2)[C@H](CO)N1C(C)=O	-0.1	-0.4	24.6*	0.0	6.6	.
Cc1ccc(S(=O)(=O)Nc2ccc3c(c2)C(=O)N([C@@H](C)CO)C[C@H](C)[C@@H](CN(C)C(=O)Nc2ccc(C(F)(F)F)cc2)OCCCC[C@H](C)O3)cc1	2.2	-2.4	5.3	0.1	-2.9	-5.6
CCCNC(=O)[C@@]1(C)c2ccccc2C(=O)N(Cc2ccc(OC(F)(F)F)cc2)[C@H]1c1ccc(CO)cc1	6.0	-6.2	20.1*	.	-14.5	.
COc1ccc(-c2ccc3c(c2)S(=O)(=O)c2cccc(C(=O)NCc4ccccc4Cl)c2C3=O)cc1OC	2.0	-1.8	-11.8	0.0	3.8	-1.1
Cc1noc(C)c1NC(=O)Nc1ccc2c(c1)C(=O)N([C@H](C)CO)C[C@H](C)[C@@H](CN(C)Cc1ccccc1)O2	-3.9	40.1	22.8*	0.0	.	.
CCC(=O)N1C[C@H](C)[C@@H](OC)CN(C)C(=O)c2cc(NC(=O)Nc3ccccc3)ccc2OC[C@H]1C	-0.6	-1.1	1.3	0.1	-2.2	-10.8
COCC(=O)N(C)C[C@H]1Oc2cc(-c3ccc(F)cc3)ccc2S(=O)(=O)N([C@H](C)CO)C[C@H]1C	-2.3	1.0	-2.0	-0.7	-2.7	-4.9
O=C(NCc1nc2ccccc2[nH]1)C1=C[C@@H](C2CC2)C[C@@H](OCc2ccc(CO)cc2)O1	0.1	-17.3	7.7	0.0	-27.7	1.7
SMILES	F508del corr	Cneo AK release	DENV2 CPE rescue	XiGFP reactiv	PGC1a acetyl inh	FN deposition inh
C[C@@H]1CN([C@H](C)CO)C(=O)Cc2cc(NC(=O)CCN3CCOCC3)ccc2O[C@@H]1CN(C)S(=O)(=O)c1cn(C)cn1	0.1	-1.8	21.9*	0.2	4.6	.
Cc1cccc(N2CCN(C(=O)c3c(-c4ccccc4)noc3C)CC2)c1C	15.4*	-3.0	-7.5	-0.1	-3.8	11.6
CC(C)CN1C(=O)CN(S(C)(=O)=O)CC1(C)C(=O)NC(C)C (stereo not drawn)	-0.2	.	27.4*	0.0	.	2.4
CNC[C@@H]1Oc2ccc(NC(=O)Cc3cn(C)c4ccccc34)cc2CC(=O)N([C@H](C)CO)C[C@@H]1C	-1.9	-0.7	6.0	0.1	-6.7	.
N#C[C@@H]1[C@H](c2ccc(C#Cc3ccccc3F)cc2)[C@H](CO)N1C(=O)C1CCC1	-1.8	-8.0	101.7*	-0.1	-6.0	-7.8
Cc1cc(C)n2c(NC3CCCCC3)c(-c3ccccn3)nc2n1	4.8	.	29.0*	0.1	.	-12.9
COc1ccc(NC(=O)Nc2ccc3c(c2)C(=O)N([C@@H](C)CO)C[C@H](C)[C@H](CN(C)C(=O)Nc2ccc(OC)cc2)O3)cc1	-1.6	-2.1	-0.5	0.3	-1.2	.
CC(C)CC#Cc1ccc2c(c1)O[C@H](CN(C)Cc1cncnc1)[C@H](C)CN([C@@H](C)CO)S2(=O)=O	-1.2	-2.1	-4.3	-0.3	-3.7	.
COc1ccc(S(=O)(=O)Nc2ccc3c(c2)C(=O)N([C@H](C)CO)C[C@H](C)[C@H](CN(C)C(=O)Nc2ccc(C(F)(F)F)cc2)OCCCC[C@H](C)O3)cc1	0.9	-1.7	75.7*	0.1	0.4	-17.8

Compound activity: PubChem BioAssay, Broad Institute
